Calls of active or inactive are those of the source. The calls are words filed in the database; no cut-off is given here.
Key:
[1] = target: Toll-like receptor 3 (Homo sapiens) (UniProt O15455); experiment: Agonist activity at human TLR3 HEK-Blue cells assessed as increase in NFkappaB activation by sAP reporter gene assay; type: functional, cell-based
Outline: (§1)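 HEK293 cells stably transfected with human TLR3, TLR7 or TLR8 plus MD2 and an NF-κB/AP-1-driven secreted alkaline phosphatase reporter (HEK-Blue), kept in selection medium with zeocin and normocin. Cells at ~10^5 cells/ml were grown to confluency and then given graded concentrations of stimuli. Supernatant sAP was read spectrophotometrically at 620 nm with a chromogen in HEK-detection medium.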

PBMC = experiment: Immunostimulatory activity in human PBMC assessed as induction IFN-alpha production after 12 hrs by ELISA; type: functional, cell-based
Outline: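 Healthy-donor PBMCs were prepared by Ficoll-Hypaque gradient and aliquoted at 10⁶ cells. Cells were stimulated 12 h with graded test concentrations. Supernatant was diluted 1:20 and IFN-α measured in triplicate by high-sensitivity human IFN-α ELISA.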

Toll-like receptor 7 [2] = target: T1, Toll-like receptor 7 (Homo sapiens, UniProt Q9NYK1); experiment: Agonist activity at human TLR7 expressed in HEK-Blue cells assessed as increase in NFkappaB activation by sAP reporter gene assay; type: functional, cell-based; outline: as §1
T1 sequence (Q9NYK1 whole entry): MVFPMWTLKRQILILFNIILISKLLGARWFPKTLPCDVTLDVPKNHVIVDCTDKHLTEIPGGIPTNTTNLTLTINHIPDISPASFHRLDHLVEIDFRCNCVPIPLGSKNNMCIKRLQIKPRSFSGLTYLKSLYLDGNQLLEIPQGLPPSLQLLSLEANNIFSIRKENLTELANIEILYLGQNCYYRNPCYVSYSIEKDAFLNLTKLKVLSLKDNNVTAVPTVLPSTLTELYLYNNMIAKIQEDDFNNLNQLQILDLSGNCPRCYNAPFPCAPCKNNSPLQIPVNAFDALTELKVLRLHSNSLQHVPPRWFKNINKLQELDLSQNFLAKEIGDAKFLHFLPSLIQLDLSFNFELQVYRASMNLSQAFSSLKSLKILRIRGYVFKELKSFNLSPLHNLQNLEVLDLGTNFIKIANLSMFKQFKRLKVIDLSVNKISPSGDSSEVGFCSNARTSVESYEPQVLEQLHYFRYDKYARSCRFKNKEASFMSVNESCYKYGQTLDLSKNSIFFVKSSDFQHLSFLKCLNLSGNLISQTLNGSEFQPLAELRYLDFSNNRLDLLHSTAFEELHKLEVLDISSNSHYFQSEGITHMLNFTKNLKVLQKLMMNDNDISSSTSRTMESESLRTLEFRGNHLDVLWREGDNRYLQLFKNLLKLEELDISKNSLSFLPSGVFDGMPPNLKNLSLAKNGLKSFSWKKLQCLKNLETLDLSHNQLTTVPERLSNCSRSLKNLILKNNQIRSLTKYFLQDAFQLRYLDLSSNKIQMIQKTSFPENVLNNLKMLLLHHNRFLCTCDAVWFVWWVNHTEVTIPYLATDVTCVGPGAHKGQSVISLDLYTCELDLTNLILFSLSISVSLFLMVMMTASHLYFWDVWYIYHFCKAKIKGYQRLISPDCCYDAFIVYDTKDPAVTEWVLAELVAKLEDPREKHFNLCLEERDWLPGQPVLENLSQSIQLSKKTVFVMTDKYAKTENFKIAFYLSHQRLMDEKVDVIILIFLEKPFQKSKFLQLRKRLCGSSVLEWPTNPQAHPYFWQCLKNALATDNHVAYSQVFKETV

Toll-like receptor 8 [3] = target: T2, Toll-like receptor 8 (Homo sapiens, UniProt Q9NR97); experiment: Agonist activity at human TLR8 expressed in HEK-Blue cells assessed as increase in NFkappaB activation by sAP reporter gene assay; type: functional, cell-based; outline: as §1
T2 sequence (Q9NR97 whole entry): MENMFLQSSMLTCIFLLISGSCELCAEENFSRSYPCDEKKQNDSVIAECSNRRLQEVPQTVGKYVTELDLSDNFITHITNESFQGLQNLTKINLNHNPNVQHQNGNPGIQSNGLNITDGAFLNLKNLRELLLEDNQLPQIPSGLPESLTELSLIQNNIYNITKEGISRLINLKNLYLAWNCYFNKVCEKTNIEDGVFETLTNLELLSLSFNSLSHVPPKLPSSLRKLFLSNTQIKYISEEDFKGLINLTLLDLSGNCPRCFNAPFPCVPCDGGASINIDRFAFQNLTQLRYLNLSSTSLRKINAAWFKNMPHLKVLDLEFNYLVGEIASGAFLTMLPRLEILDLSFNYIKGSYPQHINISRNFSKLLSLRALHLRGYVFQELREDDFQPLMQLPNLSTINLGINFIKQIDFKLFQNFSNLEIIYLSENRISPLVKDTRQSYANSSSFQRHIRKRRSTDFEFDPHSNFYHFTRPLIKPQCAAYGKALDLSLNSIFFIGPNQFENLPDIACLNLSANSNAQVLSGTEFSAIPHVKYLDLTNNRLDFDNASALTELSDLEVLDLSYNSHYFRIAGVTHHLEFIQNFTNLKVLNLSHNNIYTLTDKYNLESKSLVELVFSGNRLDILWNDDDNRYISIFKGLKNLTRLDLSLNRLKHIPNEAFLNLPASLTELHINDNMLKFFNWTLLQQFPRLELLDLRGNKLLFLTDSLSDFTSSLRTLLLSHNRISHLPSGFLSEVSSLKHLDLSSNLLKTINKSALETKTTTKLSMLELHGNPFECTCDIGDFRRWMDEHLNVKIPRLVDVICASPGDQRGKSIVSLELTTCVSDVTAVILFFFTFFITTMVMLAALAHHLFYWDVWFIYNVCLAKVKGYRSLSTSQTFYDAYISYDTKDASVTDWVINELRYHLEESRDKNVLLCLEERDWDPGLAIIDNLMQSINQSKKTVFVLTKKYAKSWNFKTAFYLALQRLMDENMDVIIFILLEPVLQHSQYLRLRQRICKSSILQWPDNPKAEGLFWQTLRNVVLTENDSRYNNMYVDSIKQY

[4] = target: T3, Toll-like receptor 7 (Homo sapiens) (UniProt Q9NYK1); experiment: (§2) Antagonist activity at TLR7 in human PBMC assessed as inhibition of gardiquimod-induced TNF-alpha release after 12 hrs by bead array assay; type: functional
T3 sequence (whole entry): T1 sequence (Q9NYK1 whole entry)
Outline: (§3)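 Human PBMCs from healthy donors, isolated by Ficoll-Hypaque, 10⁶ cells per aliquot. Cells were incubated 12 h with graded test concentrations plus 10 μg/ml gardiquimod. Supernatants were diluted 1:20 and analytes measured in triplicate by cytokine/chemokine bead array. Three independent experiments.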

[5] = target: T3, Toll-like receptor 7 (Homo sapiens); experiment: (§4) Antagonist activity at TLR7 in human PBMC assessed as inhibition of gardiquimod-induced IL-1beta release after 12 hrs by bead array assay; type: functional; outline: as §3
Toll-like receptor 8 [6] = target: T2, Toll-like receptor 8; experiment: Antagonist activity at TLR8 in human PBMC assessed as inhibition of CL075-induced IL-1beta release after 12 hrs by bead array assay; type: functional
Outline: (§5)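 Ficoll-Hypaque-isolated healthy-donor PBMCs (10⁶ cells) were exposed 12 h to graded test concentrations together with 10 μg/ml CL075. Supernatants were diluted 1:20 and each cytokine or chemokine assayed in triplicate by bead array. Three independent experiments.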

Toll-like receptor 7 [7] = target: T1, Toll-like receptor 7; experiment: Antagonist activity at TLR7 in human PBMC assessed as inhibition of gardiquimod-induced CCL2 release after 12 hrs by bead array assay; type: functional; outline: as §3
Toll-like receptor 7 [8] = target: T1, Toll-like receptor 7; experiment: Antagonist activity at TLR7 in human PBMC assessed as inhibition of gardiquimod-induced CXCL10 release after 12 hrs by bead array assay; type: functional; outline: as §3
[9] = target: T4, Toll-like receptor 8 (Homo sapiens) (UniProt Q9NR97); experiment: Inhibition of human TLR8 expressed in HEK-Blue cells by schild plot analysis
T4 sequence (whole entry): T2 sequence (Q9NR97 whole entry)

Toll-like receptor 8 [10] = target: T2, Toll-like receptor 8; experiment: Antagonist activity at TLR8 in human PBMC assessed as inhibition of CL075-TNF-alpha release after 12 hrs by bead array assay; type: functional; outline: as §5
Toll-like receptor 7 [11] = target: T1, Toll-like receptor 7; experiment: as §2; type: functional; outline: as §3
Toll-like receptor 8 [12] = target: T2, Toll-like receptor 8; experiment: Antagonist activity at TLR8 in human PBMC assessed as inhibition of CL075-induced CCL2 release after 12 hrs by bead array assay; type: functional; outline: as §5
Toll-like receptor 7 [13] = target: T1, Toll-like receptor 7; experiment: as §4; type: functional; outline: as §3
Toll-like receptor 8 [14] = target: T2, Toll-like receptor 8; experiment: Antagonist activity at TLR8 in human PBMC assessed as inhibition of CL075-induced CXCL10 release after 12 hrs by bead array assay; type: functional; outline: as §5
Toll-like receptor 7 [15] = target: T1, Toll-like receptor 7; experiment: Antagonist activity at TLR7 in human PBMC assessed as inhibition of gardiquimod-induced IL-6 release after 12 hrs by bead array assay; type: functional; outline: as §3
Toll-like receptor 8 [16] = target: T2, Toll-like receptor 8; experiment: Antagonist activity at TLR8 in human PBMC assessed as inhibition of CL075-induced IL-8 release after 12 hrs by bead array assay; type: functional; outline: as §5
Toll-like receptor 7 [17] = target: T1, Toll-like receptor 7; experiment: Antagonist activity at TLR7 in human PBMC assessed as inhibition of gardiquimod-induced IL-8 release after 12 hrs by bead array assay; type: functional; outline: as §3
Toll-like receptor 8 [18] = target: T2, Toll-like receptor 8; experiment: Antagonist activity at TLR8 in human PBMC assessed as inhibition of CL075-induced IL-6 release after 12 hrs by bead array assay; type: functional; outline: as §5

Toll-like receptor 3 (Homo sapiens), sequence (O15455 whole entry): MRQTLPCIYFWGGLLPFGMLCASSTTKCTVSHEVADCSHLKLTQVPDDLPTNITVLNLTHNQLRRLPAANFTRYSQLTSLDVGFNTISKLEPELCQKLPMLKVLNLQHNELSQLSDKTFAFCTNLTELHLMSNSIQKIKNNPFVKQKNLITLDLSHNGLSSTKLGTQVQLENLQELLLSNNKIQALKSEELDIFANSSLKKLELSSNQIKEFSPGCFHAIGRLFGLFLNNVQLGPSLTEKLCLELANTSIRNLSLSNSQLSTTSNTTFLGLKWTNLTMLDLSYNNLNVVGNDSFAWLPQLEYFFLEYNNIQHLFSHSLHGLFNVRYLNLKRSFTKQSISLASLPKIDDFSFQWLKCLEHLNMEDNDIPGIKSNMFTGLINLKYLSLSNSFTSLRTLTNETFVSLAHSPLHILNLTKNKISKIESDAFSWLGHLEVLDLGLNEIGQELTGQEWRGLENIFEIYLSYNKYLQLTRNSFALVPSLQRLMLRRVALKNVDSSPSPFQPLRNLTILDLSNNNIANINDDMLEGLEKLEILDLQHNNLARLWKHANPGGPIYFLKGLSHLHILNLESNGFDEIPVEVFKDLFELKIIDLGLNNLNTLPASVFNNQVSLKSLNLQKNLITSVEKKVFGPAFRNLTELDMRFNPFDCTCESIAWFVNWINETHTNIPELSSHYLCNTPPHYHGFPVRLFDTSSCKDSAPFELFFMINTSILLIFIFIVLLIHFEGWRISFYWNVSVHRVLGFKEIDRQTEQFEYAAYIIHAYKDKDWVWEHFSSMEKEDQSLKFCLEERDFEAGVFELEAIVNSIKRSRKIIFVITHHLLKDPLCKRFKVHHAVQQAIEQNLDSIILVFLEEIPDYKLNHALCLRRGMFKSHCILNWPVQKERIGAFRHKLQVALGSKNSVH

With `Nc1nc2ccccc2c2c1nc(CCCCCCc1nc3c(N)nc4ccccc4c3n1Cc1ccccc1)n2Cc1ccccc1` the Activity [1] was “inactive”.

For `CCCCc1nc2c(N)nc3ccccc3c2n1Cc1ccc(CNC(=O)CCCCCCC(=O)NCc2ccc(Cn3c(CCCC)nc4c(N)nc5ccccc5c43)cc2)cc1`, the Activity (PBMC) was “Dose-dependent effect”, the EC50 (Toll-like receptor 7 [2]) was 240 nM and the Activity [1] was “inactive”.

With `CCCCc1nc2c(NCCCCNc3nc4ccccc4c4c3nc(CCCC)n4Cc3ccccc3)nc3ccccc3c2n1Cc1ccccc1` the EC50 (Toll-like receptor 7 [2]) was 2050 nM and the Activity [1] was “inactive”.

With `CCCCc1nc2c(NCCCCCCCCNc3nc4ccccc4c4c3nc(CCCC)n4Cc3ccccc3)nc3ccccc3c2n1Cc1ccccc1` the EC50 (Toll-like receptor 7 [2]) was 560 nM and the Activity [1] was “inactive”.

For `CCCCc1nc2c(NCCCCCCCCCCCCNc3nc4ccccc4c4c3nc(CCCC)n4Cc3ccccc3)nc3ccccc3c2n1Cc1ccccc1`, the Activity (PBMC) was “Dose-dependent effect”, the EC50 (Toll-like receptor 7 [2]) was 1420 nM and the Activity [1] was “inactive”.

In the case of `CCCCc1nc2c(N)nc3ccc(NC(=O)CCCCCCC(=O)Nc4ccc5nc(N)c6nc(CCCC)n(Cc7ccc(CN)cc7)c6c5c4)cc3c2n1Cc1ccc(CN)cc1`, the EC50 (Toll-like receptor 7 [2]) is reported as 4020 nM and the Activity [1] is reported as “inactive”.

In the case of `CCCCc1nc2c(N)nc3ccccc3c2n1Cc1ccc(CNC(=O)CCCCC(=O)NCc2ccc(Cn3c(CCCC)nc4c(N)nc5ccccc5c43)cc2)cc1`, the Activity (PBMC) is reported as “Dose-dependent effect”, the EC50 (Toll-like receptor 7 [2]) is reported as 110 nM and the Activity [1] is reported as “inactive”.

In the case of `CCCCc1nc2c(N)nc3ccc([N+](=O)[O-])cc3c2n1Cc1ccc(CN)cc1`, the EC50 (Toll-like receptor 7 [2]) is reported as 560 nM and the Activity [1] is reported as “inactive”.

`CCCCc1nc2c(N)nc3ccccc3c2n1Cc1ccc(CNC(=O)CCCCCCCCCCC(=O)NCc2ccc(Cn3c(CCCC)nc4c(N)nc5ccccc5c43)cc2)cc1` was tested, and the Activity (PBMC) was “Dose-dependent effect”, the EC50 (Toll-like receptor 7 [2]) was 170 nM and the EC50 (Toll-like receptor 8 [3]) was 4780 nM. The Activity [1] was “inactive”.

`Nc1nc2ccccc2c2c1nc(CCCCCCCCCCc1nc3c(N)nc4ccccc4c3n1Cc1ccccc1)n2Cc1ccccc1` was tested, and the Activity [1] was “inactive”.

In the case of `Nc1nc2ccccc2c2c1nc(CCCCc1nc3c(N)nc4ccccc4c3n1Cc1ccccc1)n2Cc1ccccc1`, the Activity [1] is reported as “inactive”.

With `CCCCc1nc2c(N)nc3ccc(N)cc3c2n1Cc1ccc(CN)cc1` the EC50 (Toll-like receptor 7 [2]) was 450 nM and the Activity [1] was “inactive”.

`CCCCc1nc2c(NCCCCCCCCCCNc3nc4ccccc4c4c3nc(CCCC)n4Cc3ccccc3)nc3ccccc3c2n1Cc1ccccc1` was tested, and the EC50 (Toll-like receptor 7 [2]) was 3000 nM and the Activity [1] was “inactive”.

For `CCN(CC)CCCC(C)Nc1ccnc2cc(Cl)ccc12` (centres undefined), the inhibition [4] was “Active” and the inhibition [5] was “Active”.

With `CCCCc1nc2c(N)nc3ccc(NC(=O)CCCCCCCCCCC(=O)Nc4ccc5nc(N)c6nc(CCCC)n(Cc7ccc(CN)cc7)c6c5c4)cc3c2n1Cc1ccc(CN)cc1` the EC50 (Toll-like receptor 7 [2]) was 5400 nM and the Activity [1] was “inactive”.

`CCCCc1nc2c(N)nc3ccc(NC(=O)CCCCC(=O)Nc4ccc5nc(N)c6nc(CCCC)n(Cc7ccc(CN)cc7)c6c5c4)cc3c2n1Cc1ccc(CN)cc1` was tested, and the Activity (PBMC) was “Dose-dependent effect”, the EC50 (Toll-like receptor 7 [2]) was 7240 nM and the Activity [1] was “inactive”.

In the case of `Nc1nc2ccccc2c2c1nc(CCCc1nc3c(N)nc4ccccc4c3n1Cc1ccccc1)n2Cc1ccccc1`, the IC50 (Toll-like receptor 8 [6]) is reported as 50 nM, the IC50 (Toll-like receptor 7 [7]) is reported as 50 nM and the IC50 (Toll-like receptor 7 [8]) is reported as 50 nM. For the same compound, the inhibition [9] was “Active”, the IC50 (Toll-like receptor 8 [10]) was 50 nM and the IC50 (Toll-like receptor 7 [11]) was 50 nM. For the same compound, the IC50 (Toll-like receptor 8 [12]) was 50 nM, the IC50 (Toll-like receptor 7 [13]) was 50 nM and the IC50 (Toll-like receptor 8 [14]) was 50 nM. For the same compound, the Activity [1] was “inactive”, the IC50 (Toll-like receptor 7 [15]) was 50 nM and the IC50 (Toll-like receptor 8 [16]) was 50 nM. The IC50 (Toll-like receptor 7 [17]) was 50 nM and the IC50 (Toll-like receptor 8 [18]) was 50 nM.

Reference: ChEMBL document CHEMBL2016459, “Toll-like receptor (TLR)-7 and -8 modulatory activities of dimeric imidazoquinolines” (J Med Chem, 2012)
